For assay [1], the system named is Nakaseomyces glabratus. As to the kind of experiment: In vitro Minimum inhibitory concentration was determined by microbroth dilution assay on Torulopsis glabrata. In kind it is functional. The gist of the method: (§1)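 Microbroth dilution, 4×10^3 cells/mL (C. albicans B311; C. tropicalis and T. glabrata clinical isolates, pre-grown 18 h at 35 °C and washed) in YNB with asparagine and glucose, pH 5.5; 0.10–100 μg/mL drug, 1% DMSO final; 24 h at 35 °C, quadruplicate wells. MIC read visually as first concentration with marked growth reduction; geometric mean reported.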

In assay [2] the test system is Candida albicans. As to the kind of experiment: Inhibition type against delta 24-sterol Methyl transferase. The gist of the method: (§2)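 Microsomes from C. albicans ATCC 28367, 0.20 mg microsomal protein per assay; desmosterol as sterol substrate, SAM 25 μM; standard assay pH 7.5. Reversible inhibition patterns and constants fitted by Cleland COMP/NONCOMP, or otherwise by a parabolic competitive inhibition equation, which gives the alpha cooperativity factor for binding of two inhibitor molecules.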

For assay [3], the system named is Candida albicans. The assay is described as follows: In vitro Minimum lethal concentration was determined by microbroth dilution assay on Candida albicans. The format is functional. The gist of the method:
(§3)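 C. albicans strain B311; C. tropicalis and T. glabrata were clinical isolates. Yeasts were pregrown 18 h at 35 °C, 125 rpm, in the test medium, saline-washed three times and counted by hemocytometer. Assay medium was YNB with 0.15% asparagine and 2% glucose, pH 5.5. Final drug 0.10 to 100 μg/mL, 1% DMSO, 4×10^3 cells/mL, quadruplicate wells, 35 °C for 24 h. MLC = first concentration whose subculture (Sabouraud agar, 48 h, 35 °C) gave ≤50 CFU/mL; geometric mean reported.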

Assay [4] concerns Candida tropicalis. The assay is described as follows: In vitro Minimum inhibitory concentration was determined by microbroth dilution assay on Candida tropicalis. In kind it is functional. The procedure, abridged:
as §1

Assay [5] has as its system Candida tropicalis. The assay is described as follows: In vitro Minimum lethal concentration was determined by microbroth dilution assay on Candida tropicalis. In kind it is functional. The procedure, abridged: as §3
Assay [6] relates to Candida albicans. As to the kind of experiment: Alpha factor which describes the cooperativity of binding of 2 identical inhibitor molecules. The gist of the method: as §2
Assay [7] deals with Nakaseomyces glabratus. As to the kind of experiment: In vitro Minimum lethal concentration was determined by microbroth dilution assay on Torulopsis glabrata. In kind it is functional. The procedure, abridged: as §3
Assay [8] relates to Candida albicans. The assay is described as follows: Compound was tested for the inhibition of Delta 24-sterol-C-methyl-transferase. The procedure, abridged: as §2
Assay [9] deals with Candida albicans. As to the kind of experiment: In vitro Minimum inhibitory concentration was determined by microbroth dilution assay on Candida albicans. In kind it is functional. The gist of the method: as §1
Assay [10] relates to Candida albicans. As to the kind of experiment: Compound was tested for the inhibition of delta24-sterol Methyl transferase. The gist of the method: as §2
Assay [11] has as its system Candida albicans.

Each structure is given as a SMILES string. ≈ marks a conversion by molar mass, not a printed value.

From ChEMBL document CHEMBL1126006, “Synthesis, specificity, and antifungal activity of inhibitors of the Candida albicans delta 24-sterol methyltransferase” (J Med Chem, 1992) come the findings set out here.

For `CC(C)[S+](C)CC[C@@H](C)C1CCC2C3CC=C4C[C@@H](O)CC[C@]4(C)C3CC[C@@]21C.[I-]` (some centres not stated), the MIC with Nakaseomyces glabratus [1] amounted to 1.6 µg/mL; in the assay with Candida tropicalis [4], 0.2 µg/mL; against Candida albicans [9], 0.2 µg/mL. Besides, the Inhibition type entry with Candida albicans [2] is reported as “Parabolic competitive”. Besides, the MLC with Candida albicans [3] stood at 50 µg/mL; in the assay on Candida tropicalis [5], 6.3 µg/mL; with Nakaseomyces glabratus [7], 50 µg/mL. In the assay on Candida albicans [6], the Alpha c was determined as 0.05. In addition, the Kis with Candida albicans [8] worked out at 16 nM.

Regarding `CC(C)SCC[C@@H](C)C1CC[C@@]2(C)C3=C(CC[C@]12C)[C@@]1(C)CC[C@H](O)C(C)(C)C1CC3` (some centres not stated), the Inhibition type entry with Candida albicans [2] is listed as “Competitive”. In the assay on Candida albicans [10], this compound gave a Kis of 72000 nM.

As for `C[C@@H]1[C@H](O)[C@@H](C)/C=C/C=C/C=C/C=C/C=C/C=C/C=C/[C@H](O[C@@H]2O[C@H](C)[C@@H](O)[C@H](N)[C@@H]2O)C[C@@H]2O[C@](O)(C[C@@H](O)C[C@@H](O)[C@H](O)CC[C@@H](O)C[C@@H](O)CC(=O)O[C@H]1C)C[C@H](O)[C@H]2C(=O)O` [AMPHOTERICIN B], the values for the MIC against Nakaseomyces glabratus [1], in the assay on Candida tropicalis [4] and against Candida albicans [9] were 0.1 µg/mL (≈ 0.108 µM), 0.2 µg/mL (≈ 0.216 µM) and 0.2 µg/mL (≈ 0.216 µM), respectively. For the same compound, the MLC in the assay with Candida albicans [3] worked out at 0.8 µg/mL (≈ 0.866 µM); in the assay on Candida tropicalis [5] it was 0.4 µg/mL (≈ 0.433 µM); in the assay on Nakaseomyces glabratus [7] it was 0.4 µg/mL (≈ 0.433 µM).

On to `CC(C)SCC[C@@H](C)C1CCC2C3CC=C4C[C@@H](O)CC[C@]4(C)C3CC[C@@]21C` (some centres not stated), for which the minimum inhibitory concentration (MIC) in the assay on Nakaseomyces glabratus [1] is more than 100 µg/mL; in the assay on Candida tropicalis [4], more than 100 µg/mL; with Candida albicans [9], 50 µg/mL (≈ 124 µM). The Inhibition type entry with Candida albicans [2] was “Competitive”. Also, the MLC with Candida albicans [3], in the assay with Candida tropicalis [5] and with Nakaseomyces glabratus [7] was more than 100 µg/mL in each case. In the assay with Candida albicans [8], this compound registered a Kis of 1500 nM.

With `C[C@H](CCc1ncc[nH]1)C1CC[C@@]2(C)C3=C(CC[C@]12C)[C@@]1(C)CC[C@H](O)C(C)(C)C1CC3` (some centres not stated), the minimal inhibitory concentration (MIC) in the assay on Nakaseomyces glabratus [1] was more than 100 µg/mL; in the assay on Candida tropicalis [4], more than 100 µg/mL; in the assay on Candida albicans [9], 1.6 µg/mL (≈ 3.65 µM). Moreover, the Inhibition type result in the assay on Candida albicans [2] is on record as “Noncompetitive”. Moreover, the MLC in the assay on Candida albicans [3], with Candida tropicalis [5] and in the assay on Nakaseomyces glabratus [7] was more than 100 µg/mL in each case. Besides, in the assay with Candida albicans [10], the Kis was found to be 11 nM. Also, the Kii in the assay on Candida albicans [11] stood at 25 nM.

Turning to `C[C@H](CCc1nccn1C)C1CC[C@@]2(C)C3=C(CC[C@]12C)[C@@]1(C)CC[C@H](O)C(C)(C)C1CC3` (some centres not stated), the figures for the MIC with Nakaseomyces glabratus [1], with Candida tropicalis [4] and with Candida albicans [9] were more than 100 µg/mL, 12.5 µg/mL (≈ 27.6 µM) and 0.4 µg/mL (≈ 0.884 µM), respectively. In addition, the Inhibition type result in the assay with Candida albicans [2] is “Parabolic competitive”. In addition, the results for the MLC with Candida albicans [3], in the assay on Candida tropicalis [5] and with Nakaseomyces glabratus [7] were more than 100 µg/mL, 100 µg/mL (≈ 221 µM) and more than 100 µg/mL, respectively. In the assay with Candida albicans [10], this compound yielded a Kis of 5 nM.

Turning to `CC(C)[S+]([O-])CC[C@@H](C)C1CCC2C3CC=C4C[C@@H](O)CC[C@]4(C)C3CC[C@@]21C` (some centres not stated), the Inhibition type result with Candida albicans [2] is listed as “Competitive”. In addition, the Kis in the assay with Candida albicans [10] came to 20000 nM.

As for `CC(C)[S+](C)CC[C@@H](C)C1CC[C@@]2(C)C3=C(CC[C@]12C)[C@@]1(C)CC[C@H](O)C(C)(C)C1CC3` (some centres not stated), the Inhibition type entry in the assay on Candida albicans [2] is reported as “Parabolic competitive”. The same compound yielded an Alpha c with Candida albicans [6] of 0.02. For the same compound, the Kis in the assay with Candida albicans [10] is 21 nM.

Turning to `CC(=O)N1CCN(c2ccc(OCC3COC(Cn4ccnc4)(c4ccc(Cl)cc4Cl)O3)cc2)CC1` (configuration not stated) [KETOCONAZOLE], the MIC in the assay on Nakaseomyces glabratus [1] was 3.1 µg/mL (≈ 5.83 µM); in the assay on Candida tropicalis [4] it was 1.6 µg/mL (≈ 3.01 µM); in the assay with Candida albicans [9] it was 0.1 µg/mL (≈ 0.188 µM). For the same compound, the results for the MLC in the assay with Candida albicans [3], with Candida tropicalis [5] and with Nakaseomyces glabratus [7] were 12.5 µg/mL (≈ 23.5 µM), 6.3 µg/mL (≈ 11.9 µM) and 12.5 pug ml-1, respectively.

Regarding `C[C@H](CCC(N)=[N+](C)C)C1CC[C@@]2(C)C3=C(CC[C@]12C)[C@@]1(C)CC[C@H](O)C(C)(C)C1CC3` (some centres not stated), the Inhibition type entry in the assay on Candida albicans [2] is “Parabolic competitive”. Also, in the assay on Candida albicans [10], the Kis came out at 6 nM.

As for `C[C@H](CCC(=N)N)C1CC[C@@]2(C)C3=C(CC[C@]12C)[C@@]1(C)CC[C@H](O)C(C)(C)C1CC3.O=S(=O)(O)C(F)(F)F` (some centres not stated), the results for the MIC in the assay on Nakaseomyces glabratus [1], in the assay with Candida tropicalis [4] and in the assay on Candida albicans [9] were 3.1 µg/mL, 0.4 µg/mL and 0.2 µg/mL, respectively. In addition, the Inhibition type result with Candida albicans [2] is on record as “Parabolic competitive”. Besides, the MLC is 12.5 µg/mL with Candida albicans [3], 12.5 µg/mL in the assay with Candida tropicalis [5] and 50 µg/mL in the assay on Nakaseomyces glabratus [7]. In the assay on Candida albicans [6], this compound displayed an Alpha c of 0.06. Further, the Kis in the assay on Candida albicans [8] came to 11 nM.

With `CC[S+](CC[C@@H](C)C1CCC2C3CC=C4C[C@@H](O)CC[C@]4(C)C3CC[C@@]21C)C(C)C.[I-]` (some centres not stated), the MIC with Nakaseomyces glabratus [1] is more than 100 µg/mL; with Candida tropicalis [4], 100 µg/mL; against Candida albicans [9], 100 µg/mL. The Inhibition type entry in the assay with Candida albicans [2] is “Parabolic competitive”. The MLC in the assay with Candida albicans [3], in the assay on Candida tropicalis [5] and in the assay on Nakaseomyces glabratus [7] was more than 100 µg/mL in each case. In addition, the Kis in the assay on Candida albicans [10] is 500 nM.
